An excerpt weighted towards active compounds, which were near 2.2% of everything screened.
ABHD4 inh: inhibitors of mouse ABHD4 | 370,000 compounds, 0.54% hits | inhibition, % at 8.92 µM | Q8VD66 | purified mABHD4, FP-Rh probe fluorescence polarization;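 active = inhibition exceeding the mean over every tested compound plus 3 SD, cut at about 30% in these data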;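 note: 0% = plate median of compound wells and 100% = S159A mutant with DMSO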
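Assay system: Wild-type mouse ABHD4 protein | Medium: HEPES pH 7.0 buffer, 150 mM NaCl, 0.01% Pluronic F-127 | Incubation: Enzyme–compound pre-incubation 45 min, then probe 60 min, both 25 °C | Technique: Fluorescence polarization with parallel and perpendicular emission, 525/598 nm | Evaluation: % inhibition of FP-Rh probe binding versus controls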
TDP2 absorb: blocks human TDP2 phosphodiesterase activity | O95551 | 370,000 compounds, 0.34% hits | recombinant TDP2, T5PNP hydrolysis, p-nitrophenol absorbance 415 nm | AID 720702 | inhibition, % at 12.8 µM;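 active = inhibition above the mean of all tested compounds plus 3 SD, set per campaign, cut at about 25% in these data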;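 note: 0% = DMSO with enzyme and 100% = buffer with substrate but no TDP2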
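test system = human TDP2 enzyme | input = TDP2 enzyme at 120 nM final | medium = 50 mM Tris-HCl pH 7.5 with Mg2+, KCl, DTT, BSA | also added = T5PNP substrate, 5 mM | times = 2 h at 37 °C | technique = epi absorbance | benchmarks = high control without enzyme, low control DMSO plus TDP2 | replication = each compound tested once, singlicate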
TCR-CD3 inh: blocks the human TCR-CD3 interaction; TAMRA-labeled TCR probe fluorescence, biochemical; inhibition, % at 9.4 µM; 360,000 compounds, 0.37% hits; AID 651800; in the data active = inhibition above about 19%;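 note: recombinant mutant TCR 2C K166C tagged with TAMRA read by polarization; 0% = receptor in buffer alone and 100% = receptor with positive control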
LEDGF integ inh: blocks HIV-1 LEDGF/p75-dependent DNA integration | TR-FRET IN-LEDGF/p75 DNA integration, Eu/Cy5 | 370,000 compounds, 0.64% hits | inhibition, % at 3.7 µM | AID 743269;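 active = inhibition above the screen-wide mean plus 3 SD, cut at about 13% in these data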;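 note: signal is the Cy5 over europium emission ratio at 671 and 618 nm; 0% = plate median of compound wells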
SIAE primary: inhibitors of human sialic acid acetylesterase SIAE; 370,000 compounds, 0.69% hits; inhibition, % at 9.66 µM; Q9HAT2; SIAE FP-Rh probe binding, fluorescence polarization;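 active = inhibition above a cutoff: mean of compounds within the control limits plus 3 SD of those, cut at about 17% in these data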;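 note: 0% = plate median of compound wells and 100% = probe without SIAE protein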
HTRA1 inhibitor: HTRA1 (human) protease inhibition; recombinant HTRA1, FP-rhodamine activity-based probe, fluorescence polarization; inhibition, % at 5.96 µM; 340,000 compounds, 0.5% hits; AID 504803; in the data active = inhibition above about 36%;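 note: 0% = enzyme with DMSO and 100% = wells lacking enzyme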
Target sequence (Q92743 whole entry, looked up): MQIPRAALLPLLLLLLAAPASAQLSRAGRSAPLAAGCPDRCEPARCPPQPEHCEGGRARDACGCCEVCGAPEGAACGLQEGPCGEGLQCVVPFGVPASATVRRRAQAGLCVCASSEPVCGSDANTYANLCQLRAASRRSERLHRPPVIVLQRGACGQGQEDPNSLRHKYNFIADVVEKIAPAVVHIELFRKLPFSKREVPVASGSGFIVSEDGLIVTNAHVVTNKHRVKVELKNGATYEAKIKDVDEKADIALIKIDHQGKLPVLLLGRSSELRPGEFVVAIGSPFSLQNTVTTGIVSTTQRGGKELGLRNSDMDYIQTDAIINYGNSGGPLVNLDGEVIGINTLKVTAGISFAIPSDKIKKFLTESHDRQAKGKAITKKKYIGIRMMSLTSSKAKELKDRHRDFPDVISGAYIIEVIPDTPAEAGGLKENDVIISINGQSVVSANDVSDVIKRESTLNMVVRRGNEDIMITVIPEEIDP
Numbers without * were called inactive; · = no result given; + = active, no number.

SMILES | ABHD4 inh | TDP2 absorb | TCR-CD3 inh | LEDGF integ inh | SIAE primary | HTRA1 inhibitor
C/C(=N\NC(=O)c1cccc(N/N=C(\C)c2cc(O)ccc2O)c1)c1cc(O)ccc1O | 24 | 8 | 30* | 0 | 11 | 28
Cc1nn(-c2ccccc2)c(Cl)c1C(=O)NCC(C)C | -1 | -1 | -6 | 0 | 3 | 6
NC(=O)N/N=C/c1ccc(N2CCOCC2)s1 | 2 | -6 | -2 | -2 | -4 | 5
CC1(C)N([O-])c2cc([N+](=O)[O-])ccc2[N+]1=O | 37* | 6 | 16 | 21* | 6 | ·
Nc1ccn([C@@H]2O[C@H](C(=O)Nc3cc(C(F)(F)F)cc(C(F)(F)F)c3)[C@@H](O)[C@H]2O)c(=O)n1 | -11 | -12 | -3 | 8 | 14 | ·
Nc1nc(N)c2cc(Sc3ccc4ccccc4c3)ccc2n1 | 20 | -10 | -7 | -3 | 29* | ·
O=C1C(Cl)=C(NS(=O)(=O)c2ccc([N+](=O)[O-])cc2)C(=O)c2ccccc21 | 30* | 12 | 6 | -1 | 13 | 13
O=C(/C=C/c1cccc(Cl)c1)c1ccc([N+](=O)[O-])o1 | 8 | -6 | 7 | 2 | -5 | 43*
CCOC(=O)[C@@]12CN(C(=O)OC(C)(C)C)CC=C1N(Cc1ccc(OC)cc1)C(=O)[C@H]2CC(=O)N1CCC(c2ccccc2)CC1 | 7 | -2 | · | 3 | -1 | ·
Cc1ccc(S(=O)(=O)NCC(=O)OCC(=O)Nc2cccc(S(=O)(=O)N3CCOCC3)c2)cc1 | -13 | -10 | -12 | 27* | -5 | 4
CCC(=O)OC1(C)C(=O)C=C2C=C(CCCC(=O)OC)OC=C2C1=O (configuration not stated) | 19 | 10 | 10 | 16* | 8 | 12
CCOc1ccc(N)cc1OC | 13 | 23 | -3 | -4 | 24* | 17
CCC(C(=O)NCC1CCCO1)N(C(=O)CNS(=O)(=O)c1ccccc1)c1ccc(F)cc1 (configuration not stated) | 2 | -1 | 3 | 89* | -2 | 2
Cc1ccc(S(=O)(=O)Nc2ccccc2-c2ccccc2)cc1 | -9 | -1 | 1 | 0 | -3 | -31
COc1ccccc1C(=O)NNC(=O)c1cc2ccccc2cc1O | 29 | 4 | 12 | -11 | 5 | 14
O=C(Nc1cccc(C(F)(F)F)c1)Oc1ccc(Cl)c2cccnc12 | -35 | -1 | 4 | 2 | -16 | 46*
COC(=O)C1CN(C2CCCC2)CCS(=O)(=O)N1Cc1ccc(C)cc1 (configuration not stated) | 0 | 5 | · | -3 | 5 | ·
COc1ccc(NC2c3ncccc3C(=O)N2Cc2ccccc2)c(OC)c1 (configuration not stated) | 7 | -2 | -4 | 2 | + | 2
Cc1cc(C)cc(Nc2nc(-c3ccc(S(=O)(=O)N4CCCC4)cc3)cs2)c1 | 2 | -2 | 0 | 1 | 22* | -11
CN(C)c1cccc(/C=C2\CC3(OC(=O)c4ccc(Cl)cc4)CCCN2C3)c1 (configuration not stated) | -3 | -10 | · | 4 | 1 | ·
Cc1cc(C)cc(C(=O)OCCCN(C)C2CN(Cc3cn(Cc4ccccc4F)nn3)S(=O)(=O)C2)c1 (configuration not stated) | 0 | 1 | · | -4 | 2 | ·
COc1c2occc2c(OC)c2c(=O)cc(C)oc12 | -4 | 6 | -14 | -3 | -3 | 4
C=CCN1C(=O)[C@@H](CC(=O)NCCCOC)[C@]2(C(=O)OCC)CCCCC/C=C/12 | -3 | 9 | · | 1 | 0 | ·
Cc1cc(C(=O)NNC(=O)/C=C/c2ccco2)c(C)o1 | 0 | -7 | -3 | 53* | -1 | -5
Cc1ccc(C2C(C#N)=C(N)Oc3n[nH]c(-c4cccnc4)c32)o1 (configuration not stated) | 1 | 14 | 0 | 3 | 3 | 0
Cc1cc(C)cc(NC(=O)c2sc3nc4n(c(=O)c3c2C)CCC4)c1 | 0 | 4 | 6 | 0 | -6 | -13
CC(=O)Nc1ccc2c(c1)C(=O)c1ccccc1C2=O | 9 | 4 | 2 | 0 | -6 | 8

Compound activity from PubChem BioAssay.
